Furin inhibitor: human furin inhibition; P09958; purified furin, fluorogenic substrate cleavage; inhibition, % at 20 µM or 30 µM; 0.061% of 220,000 active; in the data active = inhibition above about 25%
NPY-Y1 antag: antagonists of human neuropeptide Y receptor Y1; AID 1040; P25929; HEK293-CNG Y1 cells, membrane potential fluorescence; NPY at EC95, then isoproterenol; inhibition, % at 3.6 µM; 1% of 200,000 active;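 active = inhibition above the campaign mean inhibition of all tested compounds plus 3 SD, cut at about 20% in these data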
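Material: HEK293 cells with Y1 receptor plus CNG channel; times: compound incubation 1 h at room temperature, readout 45 min post-stimulation; signal: fluorescence, membrane potential probe; read-out basis: fluorescence ratio normalized to % inhibition between controls; benchmarks: full-block control isoproterenol-only wells, zero-block control NPY plus isoproterenol wells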
NPY-Y2 antag: antagonists of human neuropeptide Y receptor Y2 | P49146 | NPY-Y2 expressing cells, antagonist mode | inhibition, % at 2.7 µM | 0.99% of 140,000 active | AID 793; in the data active = inhibition above about 17%
NPY-Y1 PAM-ag: potentiators or agonists of human neuropeptide Y receptor Y1; NPY-Y1 expressing cells, potentiator/agonist activation; activation, % at 3.6 µM; 0.37% of 220,000 active; AID 1304; in the data active = activation above about 33%, passing the limit was not always enough;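 note: cells stimulated with NPY at EC10 then isoproterenol at EC100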
NPY-Y2 PAM-ag: potentiators or agonists of human neuropeptide Y receptor Y2; P49146; activation, % at 3.6 µM; 0.45% of 220,000 active; cells expressing NPY-Y2, potentiator/agonist read-out; in the data active = activation above about 27%;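 note: cells stimulated with NPY near EC25 plus isoproterenol at EC100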
Cl transport mod: KCC2 (human) Cl- transport modulation; Q9H2X9; KCC2 cells, thallium flux FluoZin-2 fluorescence; B-score of Tl+ flux slope (higher = more flux/activation; lower = inhibition) at 10 µM; 2.2% of 190,000 active; AID 1456;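 active = thallium flux slope and its plate-corrected score both differing from the plate sample mean at a set confidence after two filtering rounds, in either direction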;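 note: slope of fluorescence scaled to starting intensity during 10 to 20 s after thallium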
Target sequence (Q9H2X9 whole entry, looked up): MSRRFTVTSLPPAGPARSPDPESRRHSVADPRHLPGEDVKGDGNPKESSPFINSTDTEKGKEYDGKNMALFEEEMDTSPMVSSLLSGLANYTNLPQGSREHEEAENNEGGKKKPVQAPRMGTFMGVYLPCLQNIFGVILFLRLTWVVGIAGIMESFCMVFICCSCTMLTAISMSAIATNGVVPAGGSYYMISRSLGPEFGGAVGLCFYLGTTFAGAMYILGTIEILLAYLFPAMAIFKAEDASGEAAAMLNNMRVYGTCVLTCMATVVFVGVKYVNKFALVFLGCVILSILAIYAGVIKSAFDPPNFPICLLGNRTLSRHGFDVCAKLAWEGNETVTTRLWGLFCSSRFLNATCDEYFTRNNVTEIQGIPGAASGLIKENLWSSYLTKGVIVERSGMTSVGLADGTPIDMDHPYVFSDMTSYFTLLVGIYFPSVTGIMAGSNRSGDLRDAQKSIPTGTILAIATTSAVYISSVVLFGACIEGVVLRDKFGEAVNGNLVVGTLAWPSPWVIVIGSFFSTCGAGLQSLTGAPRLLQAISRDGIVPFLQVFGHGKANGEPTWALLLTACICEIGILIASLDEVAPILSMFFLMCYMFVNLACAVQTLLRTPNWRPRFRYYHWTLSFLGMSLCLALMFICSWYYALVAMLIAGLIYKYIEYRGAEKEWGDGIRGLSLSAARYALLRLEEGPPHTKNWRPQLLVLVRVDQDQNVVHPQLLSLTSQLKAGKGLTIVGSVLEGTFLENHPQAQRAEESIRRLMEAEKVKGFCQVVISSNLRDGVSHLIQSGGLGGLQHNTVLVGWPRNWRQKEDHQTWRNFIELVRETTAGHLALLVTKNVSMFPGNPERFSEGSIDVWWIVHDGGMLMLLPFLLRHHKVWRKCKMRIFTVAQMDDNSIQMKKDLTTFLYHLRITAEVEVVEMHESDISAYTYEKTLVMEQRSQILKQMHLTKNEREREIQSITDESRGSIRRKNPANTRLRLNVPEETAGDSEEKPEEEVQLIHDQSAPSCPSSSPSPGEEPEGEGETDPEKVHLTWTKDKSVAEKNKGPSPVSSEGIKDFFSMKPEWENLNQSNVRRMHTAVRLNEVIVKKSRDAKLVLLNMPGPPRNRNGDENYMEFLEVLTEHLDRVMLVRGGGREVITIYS
KCC2 secondary: confirmation of human KCC2 transport modulators | shares compounds with Cl transport mod | HEK293-KCC2, thallium flux, FluoZin2 fluorescence; stronger effect = higher value | normalised thallium flux (F/F0 slope) at 10 µM | 15% of 3,700 active | AID 1713;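 active = thallium flux slope above the same plate's solvent-only control mean plus 3 SD; inconclusive = the two replicate wells disagree; inactive = no significant difference from solvent-only control wells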
KCC2 bumet counter: bumetanide-insensitive thallium flux in KCC2 cells with ouabain, counter-screen; shares compounds with Cl transport mod; AID 1714; normalized thallium flux at 10 µM; 49% of 3,700 active; HEK293-KCC2 + bumetanide/ouabain, thallium flux FluoZin2; stronger effect = higher value;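 active = thallium entry rate above the same plate's blocked-transporter control wells by more than 3 SD; inconclusive = the two repeat wells disagree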;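 note: raw slope of fluorescence over initial fluorescence between 10 and 20 s after thallium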
KCC2 sec2: KCC2 (human) modulation, second secondary assay; shares compounds with Cl transport mod; HEK293-KCC2, thallium flux FluoZin2 fluorescence; actives lie on both sides; F/F0 rise rate, 10–20 s post-thallium; normalized thallium flux at 10 µM; 23% of 3,700 active; AID 1715;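 active = thallium flux slope more than 3 SD above or below the plate's solvent-only control mean, mostly below; inconclusive = the two repeat wells disagreed; inactive = no significant shift from solvent-only controls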
HEK293 Tl flux: parental HEK flux effect, counter-screen | AID 1716 | shares compounds with Cl transport mod | thallium flux rate (normalised fluorescence) at 10 µM | 46% of 3,700 active | HEK293 parental cells, thallium flux FluoZin2, ouabain; baseline-ratio fluorescence slope, 10–20 s after thallium;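 active = thallium flux rate significantly above the same plate's solvent-only control wells, beyond their mean plus 3 SD; inconclusive = the two replicate wells gave conflicting results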
KCC2 retest ouab: KCC2 (human) modulation, ouabain retest; shares compounds with Cl transport mod; HEK293-KCC2, thallium flux FluoZin2 fluorescence; bidirectional: low = inhibitor, high = activator; raw Tl+ flux slope (below DMSO = inhibition, above = activation) at 10 µM; 48% of 3,700 active;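 active = thallium flux slope beyond 3 SD from same-plate DMSO control mean in most replicates, usually higher, sometimes lower; inconclusive = repeat tests gave conflicting results; inactive = no significant difference from controls in most replicates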;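 note: slope of initial-normalized fluorescence between seconds 10 and 20 after thallium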
HEK counter2: acts in parental HEK cells, second KCC2 counter-screen; shares compounds with Cl transport mod; HEK293 parental, thallium flux FluoZin-2 fluorescence slope; thallium flux slope at 10 µM; 33% of 3,700 active;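 active = thallium flux slope above the same plate's solvent-control mean plus 3 SD in both duplicate wells; inconclusive = duplicate wells that disagreed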;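 note: run without ouabain in cells lacking the KCC2 cotransporter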
Large screens that a line does not name were inactive (follow-up assays come after a bar, where shown). Shown are actives, neighbours in structure and some others; about 3.7% of the full set was active somewhere.

CC1Cc2ccccc2N1C(=O)COC(=O)c1cccnc1Cl (stereo unspecified)	Cl transport mod -4 | KCC2 secondary inactive | KCC2 bumet counter inactive | KCC2 sec2 inactive | HEK293 Tl flux inactive | KCC2 retest ouab inconclusive | HEK counter2 inconclusive
Cc1ccc(C(=O)COc2cc(C)nc3nncn23)cc1	none (no result: NPY-Y1 antag, NPY-Y2 antag)
COC(=O)c1ccc(/C(O)=C(\C#N)c2nc3ccccc3s2)cc1	Cl transport mod -6.78 | KCC2 secondary inactive | KCC2 bumet counter inactive | KCC2 sec2 inactive | HEK293 Tl flux inactive | KCC2 retest ouab 0.0135 | HEK counter2 inactive
Cc1ccc(NC(=O)c2ccccc2)cc1	none
Cc1cc(S(=O)(=O)N(C)CCc2ccccc2)ccc1-n1cnnn1	Cl transport mod -4.6 | KCC2 secondary inactive | KCC2 bumet counter inactive | KCC2 sec2 0.024 | HEK293 Tl flux inactive | KCC2 retest ouab 0.016 | HEK counter2 inactive
CCN(CC1COc2ccccc2O1)S(=O)(=O)c1ccc(C)cc1 (stereo unspecified)	none
CCN(CC(=O)NCc1cccs1)c1ccc(S(=O)(=O)N2CCN(C)CC2)cn1	none (no result: NPY-Y1 antag, NPY-Y2 antag, Cl transport mod)
C/C(=N\NC(=S)Nc1ccc(C)cc1)c1cccc(N)c1	Cl transport mod 9.4 (no result: NPY-Y2 antag) | KCC2 secondary 0.018 | KCC2 bumet counter 0.053 | KCC2 sec2 inactive | HEK293 Tl flux 0.063 | KCC2 retest ouab 0.048 | HEK counter2 0.017
COC(=O)c1ccc2c(=O)n(CCCCCC(=O)NCCNC(C)=O)c(=O)[nH]c2c1	Cl transport mod 5.37 (no result: NPY-Y2 antag) | KCC2 secondary inactive | KCC2 bumet counter inactive | KCC2 sec2 inactive | HEK293 Tl flux inactive | KCC2 retest ouab inactive | HEK counter2 inactive
O=C(CSc1nc(-c2ccccc2)nc2ccc(F)cc12)Nc1cccc(C(=O)O)c1	Cl transport mod 59 (no result: NPY-Y1 antag, NPY-Y2 antag) | KCC2 secondary inactive | KCC2 bumet counter 0.0377 | KCC2 sec2 inconclusive | HEK293 Tl flux 0.0476 | KCC2 retest ouab 0.044 | HEK counter2 0.0291
O=C(O)C1CCc2sc3[nH]c(=S)n(-c4ccccc4)c(=O)c3c21 (stereo unspecified)	none (no result: NPY-Y1 antag, NPY-Y2 antag)
COc1ccc(NC(=O)CCN2C(=O)C3CC=C(Cl)CC3C2=O)cc1 (stereo unspecified)	none
CCC1=NN2C(=N)/C(=C\c3cccn3-c3ccc(C)cc3C)C(=O)N=C2S1	Cl transport mod 8.57 (no result: NPY-Y2 antag) | KCC2 secondary inactive | KCC2 bumet counter 0.0554 | KCC2 sec2 inactive | HEK293 Tl flux 0.0197 | KCC2 retest ouab 0.04 | HEK counter2 inconclusive
Cc1cc(S(=O)(=O)N(Cc2ccccc2)Cc2ccc(N(C)C)cc2)ccc1-n1cnnn1	none
C=CCc1cccc2cc(C(=O)NNC(=O)c3ccncc3)c(=O)oc12	Cl transport mod 4.79 (no result: NPY-Y2 antag) | KCC2 secondary inactive | KCC2 bumet counter inactive | KCC2 sec2 inactive | HEK293 Tl flux inactive | KCC2 retest ouab inactive | HEK counter2 inactive
Cc1ccc(Cl)cc1N1CCN(C(=O)Cc2ccc(-n3c(=O)[nH]c4ccsc4c3=O)cc2)CC1	none
O=C1Nc2ccc([N+](=O)[O-])cc2OC1CCN1CCN(Cc2ccccc2)CC1 (stereo unspecified)	Cl transport mod -4.2 (no result: NPY-Y2 antag) | KCC2 secondary inactive | KCC2 bumet counter inactive | KCC2 sec2 0.026 | HEK293 Tl flux inactive | KCC2 retest ouab 0.013 | HEK counter2 inactive
O=C1OC(c2ccc(O)cc2)(c2ccc(O)cc2)c2ccccc21	Cl transport mod 11 | KCC2 secondary inactive | KCC2 bumet counter 0.0096 | KCC2 sec2 inactive | HEK293 Tl flux inactive | KCC2 retest ouab 0.025 | HEK counter2 inactive
Cc1cc(C(=O)COC(=O)CCc2nc3ccccc3s2)c(C)n1C	Cl transport mod -3.2 | KCC2 secondary inactive | KCC2 bumet counter inconclusive | KCC2 sec2 0.0228 | HEK293 Tl flux inactive | KCC2 retest ouab 0.0156 | HEK counter2 inactive
COc1ccc(N2C(=S)N=C(Nc3cccc(C)c3)C23CCCCC3)cc1	Cl transport mod 4.32 | KCC2 secondary inactive | KCC2 bumet counter 0.0112 | KCC2 sec2 inactive | HEK293 Tl flux 0.0106 | KCC2 retest ouab inactive | HEK counter2 0.0113
O=S(=O)(Nc1ccc2c(c1)OCO2)c1ccc(Br)s1	none
CCOC(=O)c1sc(NNC(=O)c2ccc(F)cc2)nc1C	Cl transport mod 11 (no result: NPY-Y1 antag, NPY-Y2 antag) | KCC2 secondary 0.015 | KCC2 bumet counter 0.024 | KCC2 sec2 inactive | HEK293 Tl flux inconclusive | KCC2 retest ouab 0.03 | HEK counter2 inconclusive
Cc1cccc(C)c1-n1cccc1/C=C1/C(=N)N2C(=NC1=O)SN=C2S(C)(=O)=O	Cl transport mod -4.51 (no result: NPY-Y2 antag) | KCC2 secondary inactive | KCC2 bumet counter inactive | KCC2 sec2 inactive | HEK293 Tl flux inactive | KCC2 retest ouab 0.0148 | HEK counter2 inactive
CCC(=O)OC1=C2C(=Nc3c(c(=O)n(C)c(=O)n3C)C2c2ccccc2)c2ccccc21 (stereo unspecified)	none
CN(C)c1ccc(C(=O)c2ccc(O)cc2O)cc1	Cl transport mod -3.59 | KCC2 secondary inactive | KCC2 bumet counter inactive | KCC2 sec2 inactive | HEK293 Tl flux inactive | KCC2 retest ouab inconclusive | HEK counter2 inactive
N#Cc1nc(COc2ccc(F)cc2)oc1N1CCCC1	none
C=CCC(=O)N1CCCC(CNC(=O)c2ccc(-c3ccccc3)cc2)C1 (stereo unspecified)	Cl transport mod -5.5 (no result: NPY-Y2 antag) | KCC2 secondary inactive | KCC2 bumet counter inactive | KCC2 sec2 inactive | HEK293 Tl flux inactive | KCC2 retest ouab 0.014 | HEK counter2 inactive
CCCOc1ccc(Oc2nc(-c3ccncc3)nc3ccccc23)cc1	none (no result: NPY-Y1 antag, NPY-Y2 antag)
CCOC(=O)N1CCN(C(=O)c2ccc3c(=O)n(Cc4ccccc4)c(=S)[nH]c3c2)CC1	Cl transport mod 4.61 | KCC2 secondary inactive | KCC2 bumet counter 0.0258 | KCC2 sec2 inactive | HEK293 Tl flux 0.012 | KCC2 retest ouab 0.028 | HEK counter2 0.0112

Screening results: PubChem BioAssay, several laboratories
